Source: ChEMBL document CHEMBL1149075, “Synthesis and evaluation of alkoxy-phenylamides and alkoxy-phenylimidazoles as potent sphingosine-1-phosphate receptor subtype-1 agonists” (Bioorg Med Chem Lett, 2009)

Legend:
[1] = target: T1, Sphingosine 1-phosphate receptor 1 (Homo sapiens, UniProt P21453); assay: Displacement of [33P]sphingosine-1-phosphate from human S1P1 receptor
[2] = target: T2, Sphingosine 1-phosphate receptor 3 (Homo sapiens, UniProt Q99500); assay: Displacement of [33P]sphingosine-1-phosphate from human S1P3 receptor
[3] = target: T3, Sphingosine 1-phosphate receptor 4 (Homo sapiens, UniProt O95977); assay: Displacement of [33P]sphingosine-1-phosphate from human S1P4 receptor
T3 sequence (O95977 whole entry): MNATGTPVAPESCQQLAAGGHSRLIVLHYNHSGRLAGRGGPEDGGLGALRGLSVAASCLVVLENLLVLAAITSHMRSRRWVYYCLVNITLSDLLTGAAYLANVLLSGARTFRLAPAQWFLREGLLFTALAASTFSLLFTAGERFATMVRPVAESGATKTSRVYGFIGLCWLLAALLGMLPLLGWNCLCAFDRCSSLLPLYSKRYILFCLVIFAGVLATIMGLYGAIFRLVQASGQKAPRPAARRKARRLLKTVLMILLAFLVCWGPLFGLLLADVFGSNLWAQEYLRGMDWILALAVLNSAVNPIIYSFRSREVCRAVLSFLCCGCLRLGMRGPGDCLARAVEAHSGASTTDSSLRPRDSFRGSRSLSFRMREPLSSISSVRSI

[4] = target: Sphingosine 1-phosphate receptor 5 (Homo sapiens, UniProt Q9H228); assay: Displacement of [33P]sphingosine-1-phosphate from human S1P5 receptor
Homo sapiens [5] = species: Homo sapiens; assay: Ratio of IC50 for human S1P3 receptor to IC50 for human S1P1 receptor
[6] = target: T1, Sphingosine 1-phosphate receptor 1; assay: Agonist activity at human S1P1 receptor assessed as stimulation of [35S]GTPgammaS binding; format: functional
[7] = target: T2, Sphingosine 1-phosphate receptor 3; assay: Agonist activity at human S1P3 receptor assessed as stimulation of [35S]GTPgammaS binding; format: functional
Homo sapiens [8] = species: Homo sapiens; assay: Ratio of EC50 for human S1P3 receptor to EC50 for human S1P1 receptor
Mus musculus [9] = assay: Immunomodulatory activity in C57BL/6 mouse assessed as lymphopenia at 10 mg/kg, po after 6 hrs by complete blood count analysis; format: functional
In short: (§1)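 Mice dosed orally with compound in 3% BSA vehicle; vehicle-only control group. Doses 0.3–10 mg/kg. At 6 h, isoflurane anesthesia, about 250 µl retro-orbital blood collected into EDTA tubes, mixed with anticoagulant, kept on tilt table, then complete blood count. Percent lymphopenia reported.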

Mus musculus [10] = assay: Immunomodulatory activity in po dosed C57BL/6 mouse assessed as lymphopenia after 6 hrs by complete blood count analysis; format: functional, organism-based; in short: as §1

T2 sequence (Q99500 whole entry): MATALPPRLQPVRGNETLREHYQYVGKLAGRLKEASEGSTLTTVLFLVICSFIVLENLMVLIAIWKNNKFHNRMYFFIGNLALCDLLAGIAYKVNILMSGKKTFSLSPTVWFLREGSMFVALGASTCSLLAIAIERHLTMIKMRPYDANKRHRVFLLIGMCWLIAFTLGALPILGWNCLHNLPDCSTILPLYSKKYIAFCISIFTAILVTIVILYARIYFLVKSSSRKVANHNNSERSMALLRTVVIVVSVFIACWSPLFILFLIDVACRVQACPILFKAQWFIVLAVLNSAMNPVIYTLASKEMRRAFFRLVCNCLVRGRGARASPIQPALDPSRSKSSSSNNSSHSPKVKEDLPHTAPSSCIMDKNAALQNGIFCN
Sphingosine 1-phosphate receptor 5, sequence (Q9H228 whole entry): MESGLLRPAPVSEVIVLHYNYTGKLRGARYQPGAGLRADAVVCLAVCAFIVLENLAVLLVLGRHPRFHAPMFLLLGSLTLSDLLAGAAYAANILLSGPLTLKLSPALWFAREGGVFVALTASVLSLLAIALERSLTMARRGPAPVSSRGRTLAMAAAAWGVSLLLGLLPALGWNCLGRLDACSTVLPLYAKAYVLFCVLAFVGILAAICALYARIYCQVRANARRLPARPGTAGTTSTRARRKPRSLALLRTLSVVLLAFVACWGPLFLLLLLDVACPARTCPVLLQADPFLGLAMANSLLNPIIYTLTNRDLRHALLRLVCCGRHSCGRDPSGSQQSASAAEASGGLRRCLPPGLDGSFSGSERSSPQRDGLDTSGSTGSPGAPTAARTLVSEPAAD
T1 sequence (P21453 whole entry): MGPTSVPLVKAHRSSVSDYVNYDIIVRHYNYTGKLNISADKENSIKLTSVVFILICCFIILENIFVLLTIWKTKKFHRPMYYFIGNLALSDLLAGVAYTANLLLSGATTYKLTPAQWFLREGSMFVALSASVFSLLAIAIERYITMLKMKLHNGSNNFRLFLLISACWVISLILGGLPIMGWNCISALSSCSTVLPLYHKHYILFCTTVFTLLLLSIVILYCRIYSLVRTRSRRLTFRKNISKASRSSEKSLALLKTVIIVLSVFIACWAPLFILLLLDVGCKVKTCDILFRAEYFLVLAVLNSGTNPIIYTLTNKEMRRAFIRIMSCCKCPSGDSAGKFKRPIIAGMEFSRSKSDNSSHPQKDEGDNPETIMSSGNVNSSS

Compound | IC50 [1] [nM] | IC50 [2] [nM] | IC50 [3] [nM] | IC50 [4] [nM] | Ratio IC50 (Homo sapiens [5]) | EC50 [6] [nM] | EC50 [7] [nM] | Ratio EC50 (Homo sapiens [8]) | Activity (Mus musculus [9]) [%] | Activity (Mus musculus [10])
CCCCCCCCOc1ccc(NC(=O)[C@@](C)(N)COP(=O)(O)O)c(F)c1 | 0.35 | 3.6 | 1.8 | 3.2 | 10.2 | 2.1 | 9.8 | 4.7 | – | –
CCCCCCCCOc1ccc(NC(=O)[C@@](C)(N)CO)cc1 | – | – | – | – | – | – | – | – | 78 | Dose-dependent effect
CCCCCCCCOc1ccc(-c2c[nH]c([C@@](C)(N)CO)n2)cc1 | – | – | – | – | – | – | – | – | 83 | –
CCCCCCCCCCCCC/C=C/[C@@H](O)[C@@H](N)COP(=O)(O)O | 0.47 | 0.66 | 2.4 | – | – | 7.9 | 3 | – | – | –
CCCCCCCCOc1ccc(-c2c[nH]c([C@@](C)(N)CO)n2)cc1F | – | – | – | – | – | – | – | – | 70 | –
CCCCCCCCOc1ccc(NC(=O)[C@@](C)(N)CO)c(F)c1 | – | – | – | – | – | – | – | – | 66 | –
CCCCCCCCOc1ccc(NC(=O)[C@@](C)(N)CO)cc1F | – | – | – | – | – | – | – | – | 65 | –
CCCCCCCOc1ccc(NC(=O)[C@@](C)(N)CO)cc1 | – | – | – | – | – | – | – | – | 72 | –
CCCCCCCCOc1ccc(NC(=O)[C@@](C)(N)COP(=O)(O)O)cc1 | 0.73 | 5.9 | 4 | 8.8 | 8.1 | 2.4 | 16.3 | 6.9 | – | –
CCCCCCCCc1ccc(NC(=O)[C@@](C)(N)CO)cc1 | – | – | – | – | – | – | – | – | 36 | –
CCCCCCCOc1ccc(-c2c[nH]c([C@@](C)(N)CO)n2)cc1 | – | – | – | – | – | – | – | – | 74 | –
CCCCCCCCOc1ccc(-c2c[nH]c([C@@](C)(N)CO)n2)c(F)c1 | – | – | – | – | – | – | – | – | 81 | –
CCCCCCCCOc1ccc(-c2c[nH]c([C@@](C)(N)COP(=O)(O)O)n2)cc1 | 0.26 | 5.3 | 1.1 | 1.4 | 20.3 | 0.55 | 14.8 | 26.9 | – | –
CCCCCCCCOc1ccc(NC(=O)[C@@](C)(N)COP(=O)(O)O)cc1F | 0.14 | 5.9 | 3.5 | 6.9 | 42 | 1.1 | 10.1 | 9.2 | – | –
CCCCCCCCOc1ccc(-c2c[nH]c([C@@](C)(N)COP(=O)(O)O)n2)cc1F | 0.35 | 5.8 | 1.9 | 1.1 | 16.5 | 0.45 | 10.8 | 24 | – | –
